Test results: ChEMBL document CHEMBL4480366, “Rationally synthesized coumarin based pyrazolines ameliorate carrageenan induced inflammation through COX-2/pro-inflammatory cytokine inhibition” (Medchemcomm, 2019)
pIC50: −log10 of the molar value. The source made the active and inactive calls. The rule behind the calls is not given here.

Assays:
[1] = target: T1, Prostaglandin G/H synthase 1 (Ovis aries, UniProt P05979); assay: Inhibition of ovine COX1 using arachidonic acid as substrate preincubated for 10 mins followed by substrate addition and measured after 2 mins by ELISA
T1 sequence (P05979 whole entry): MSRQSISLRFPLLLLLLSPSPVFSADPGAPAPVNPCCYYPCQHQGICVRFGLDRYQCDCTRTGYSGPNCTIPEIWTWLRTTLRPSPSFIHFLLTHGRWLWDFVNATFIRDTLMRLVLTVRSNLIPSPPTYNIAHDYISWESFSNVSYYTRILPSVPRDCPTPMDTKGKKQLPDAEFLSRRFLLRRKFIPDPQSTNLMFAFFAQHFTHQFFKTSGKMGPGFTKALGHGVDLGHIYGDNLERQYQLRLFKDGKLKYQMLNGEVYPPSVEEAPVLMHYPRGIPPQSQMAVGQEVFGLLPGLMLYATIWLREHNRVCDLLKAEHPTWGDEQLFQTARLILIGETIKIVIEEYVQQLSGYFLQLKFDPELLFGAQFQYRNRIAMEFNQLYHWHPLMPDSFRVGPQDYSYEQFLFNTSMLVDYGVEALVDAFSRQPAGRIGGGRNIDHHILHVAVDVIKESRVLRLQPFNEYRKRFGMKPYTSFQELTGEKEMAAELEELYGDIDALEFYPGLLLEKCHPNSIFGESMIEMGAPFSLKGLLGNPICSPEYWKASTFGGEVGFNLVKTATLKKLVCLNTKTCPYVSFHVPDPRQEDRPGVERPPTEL
Procedure, shortened: (§1)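 The enzyme, heme and test compound (dissolved in DMSO) were preincubated for 10 min at 37 °C in 0.1 M Tris-HCl, pH 8, with 5 mM EDTA and 2 mM phenol. Arachidonic acid was added to 100 µM final. The reaction was stopped after 2 min with 1 M HCl, then reduced with saturated SnCl2 for 5 min at RT. PGF2α was quantified by EIA (18 h RT, Ellman's reagent 60 min, 410 nm).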

[2] = target: T2, Prostaglandin G/H synthase 2 (Ovis aries, UniProt P79208); assay: Inhibition of ovine COX2 using arachidonic acid as substrate preincubated for 10 mins followed by substrate addition and measured after 2 mins by ELISA; procedure, shortened: as §1
T2 sequence (P79208 whole entry): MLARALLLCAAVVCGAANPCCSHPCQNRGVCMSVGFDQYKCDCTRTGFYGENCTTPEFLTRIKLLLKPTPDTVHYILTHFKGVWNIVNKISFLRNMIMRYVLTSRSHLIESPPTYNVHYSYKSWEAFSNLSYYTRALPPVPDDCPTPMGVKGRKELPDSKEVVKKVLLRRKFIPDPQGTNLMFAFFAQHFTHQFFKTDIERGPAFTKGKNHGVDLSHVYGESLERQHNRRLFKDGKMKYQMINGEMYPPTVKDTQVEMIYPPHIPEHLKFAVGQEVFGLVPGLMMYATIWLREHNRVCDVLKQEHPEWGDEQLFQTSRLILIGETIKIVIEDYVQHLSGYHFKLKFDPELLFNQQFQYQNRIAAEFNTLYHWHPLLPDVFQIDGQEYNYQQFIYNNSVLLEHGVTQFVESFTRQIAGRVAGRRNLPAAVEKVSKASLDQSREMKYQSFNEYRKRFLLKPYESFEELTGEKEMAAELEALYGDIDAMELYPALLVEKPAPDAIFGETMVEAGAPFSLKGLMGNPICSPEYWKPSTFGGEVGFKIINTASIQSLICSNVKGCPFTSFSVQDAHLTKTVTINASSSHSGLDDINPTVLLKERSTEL

[3] = In-vitro anti-inflammatory activity assessed as inhibition of heat-induced albumin (unknown origin) denaturation
Erythrocyte [4] = assay: Anti-inflammatory activity in human erythrocytes assessed as inhibition of heat-induced hemolysis; type: functional, cell-based
Rattus norvegicus [5] = assay: Anti-inflammatory activity Wistar rat assessed as inhibition of carrageenan-induced paw edema at 25 to 50 mg/kg pretreated 30 mins prior to carrageenan-induction and measured after 0.5 to 24 hrs by plethysmography; type: functional, organism-based; settings: TDE = time-dependent effect
Procedure, shortened: (§2)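 Male Wistar rats, 4–6 weeks old and weighing 150–200 g, were housed four per cage at 22–24 °C with standard food and water.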

Rattus norvegicus [6] = assay: Anti-inflammatory activity Wistar rat assessed as inhibition of carrageenan-induced paw edema at 25 to 50 mg/kg pretreated 30 mins prior to carrageenan-induction and measured after 24 hrs by plethysmography; type: functional; procedure, shortened: as §2
Rattus norvegicus [7] = assay: Anti-inflammatory activity Wistar rat assessed as reduction in TNF-alpha production at 25 mg/kg, ip pretreated 30 mins prior to carrageenan-induction and measured after 24 hrs post induction by immunoassay; type: functional, organism-based; procedure, shortened: as §2
Rattus norvegicus [8] = assay: Anti-inflammatory activity Wistar rat assessed as reduction in IL-6 production at 25 mg/kg, ip pretreated 30 mins prior to carrageenan-induction and measured after 24 hrs post induction by immunoassay; type: functional, organism-based; procedure, shortened: as §2
Rattus norvegicus [9] = assay: Anti-inflammatory activity Wistar rat assessed as reduction in IL-1beta production at 25 mg/kg, ip pretreated 30 mins prior to carrageenan-induction and measured after 24 hrs post induction by immunoassay; type: functional, organism-based; procedure, shortened: as §2
Erythrocyte [10] = assay: Anti-inflammatory activity in human erythrocytes assessed as inhibition of hypotonicity-induced hemolysis at 10 to 100 ug/ml relative to control; type: functional, cell-based
[11] = In-vitro anti-inflammatory activity assessed as inhibition of heat-induced albumin (unknown origin) denaturation at 100 ug/ml
Erythrocyte [12] = assay: Anti-inflammatory activity in human erythrocytes assessed as inhibition of heat-induced hemolysis at 10 ug/ml relative to control; type: functional
Erythrocyte [13] = assay: Anti-inflammatory activity in human erythrocytes assessed as inhibition of heat-induced hemolysis at 25 ug/ml relative to control; type: functional
Erythrocyte [14] = assay: Anti-inflammatory activity in human erythrocytes assessed as inhibition of heat-induced hemolysis at 50 ug/ml relative to control; type: functional
Erythrocyte [15] = assay: Anti-inflammatory activity in human erythrocytes assessed as inhibition of heat-induced hemolysis at 100 ug/ml relative to control; type: functional
Erythrocyte [16] = assay: Anti-inflammatory activity in human erythrocytes assessed as inhibition of hypotonicity-induced hemolysis at 10 ug/ml relative to control; type: functional
Erythrocyte [17] = assay: Anti-inflammatory activity in human erythrocytes assessed as inhibition of hypotonicity-induced hemolysis at 25 ug/ml relative to control; type: functional
Erythrocyte [18] = assay: Anti-inflammatory activity in human erythrocytes assessed as inhibition of hypotonicity-induced hemolysis at 50 ug/ml relative to control; type: functional
Erythrocyte [19] = assay: Anti-inflammatory activity in human erythrocytes assessed as inhibition of hypotonicity-induced hemolysis at 100 ug/ml relative to control; type: functional
Rattus norvegicus [20] = assay: Analgesic activity in Wistar rat assessed as reduction in acetic acid-induced abnormal writhing administered intraperitoneally 1 hr prior to acetic acid induction relative to control; type: functional; design: scale not given: the % may be the effect or the level left; procedure, shortened: as §2
Rattus norvegicus [21] = assay: Analgesic activity in Wistar rat assessed as reduction in acetic acid-induced abnormal writhing administered intraperitoneally 30 mins after substance P injection followed by acetic acid induction after 30 mins; type: functional, organism-based; procedure, shortened: as §2
[22] = Inhibition of soyabean 5-LOX after 5 mins by spectrophotometric analysis; design: species or system Glycine max
[23] = Acute toxicity in Wistar rat assessed as induction of behavioural changes at 50 mg/kg, po administered as as single dose observed continuously during first 4 hrs followed by periodic monitoring for 24 hrs and subsequent observations at once or twice daily for 14 days; type: organism-based; settings: in vivo
Procedure, shortened: (§3)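 Rats of either sex were used, per OECD guidelines, housed four per cage at 22–24 °C with standard food and water. They were fasted 4 h before and 2 h after dosing. Compounds were given as a single oral dose, with an untreated control group. Animals were watched continuously for the first 4 h, then periodically to 24 h, then once or twice daily for 14 days.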

[24] = Acute toxicity in Wistar rat assessed as induction of irritation at 300 to 2000 mg/kg, po administered as as single dose observed continuously during 1 to 4 hrs; type: organism-based; settings: in vivo; procedure, shortened: as §3
[25] = Acute toxicity in Wistar rat assessed as induction of itching at 300 to 2000 mg/kg, po administered as as single dose observed continuously during 1 to 4 hrs; type: organism-based; settings: in vivo; procedure, shortened: as §3
[26] = Acute toxicity in Wistar rat assessed as induction of sneezing at 300 to 2000 mg/kg, po administered as as single dose observed continuously during 1 to 4 hrs; type: organism-based; settings: in vivo; procedure, shortened: as §3
[27] = Cardiotoxicity in Wistar rat assessed as effect on myocardium at 2000 mg/kg, po administered as as single dose observed continuously during first 4 hrs followed by periodic monitoring for 24 hrs and subsequent observations at once or twice daily for 14 days by hematoxylin and eosin staining-based assay; type: toxicity, organism-based; settings: in vivo
[28] = Hepatotoxicity in Wistar rat assessed as effect on liver at 2000 mg/kg, po administered as as single dose observed continuously during first 4 hrs followed by periodic monitoring for 24 hrs and subsequent observations at once or twice daily for 14 days by hematoxylin and eosin staining-based assay; type: toxicity, organism-based; settings: in vivo
[29] = Renal toxicity in Wistar rat assessed as effect on kidney at 2000 mg/kg, po administered as as single dose observed continuously during first 4 hrs followed by periodic monitoring for 24 hrs and subsequent observations at once or twice daily for 14 days by hematoxylin and eosin staining-based assay; type: organism-based; settings: in vivo
[30] = Acute toxicity in Wistar rat assessed as induction of behavioural changes at 50 to 2000 mg/kg, po administered as as single dose observed continuously during first 4 hrs followed by periodic monitoring for 24 hrs and subsequent observations at once or twice daily for 14 days; settings: in vivo

| SMILES | pIC50 [1] | pIC50 [2] | inhibition [3] | Activity (Erythrocyte [4]) | inhibition (Rattus norvegicus [5]) | inhibition (INH) (Rattus norvegicus [6]) [%] | Activity (Rattus norvegicus [7]) | Activity (Rattus norvegicus [8]) | Activity (Rattus norvegicus [9]) | Activity (Erythrocyte [10]) | further results |
| --- | --- | --- | --- | --- | --- | --- | --- | --- | --- | --- | --- |
| COc1ccc(C2CC(c3cc4ccccc4oc3=O)=NN2C(C)=O)cc1 (stereo not drawn) | 4.65 | 6.39 | Dose-dependent effect | Dose-dependent effect | Tde | 67.39 | Active | Active | Active | Active | inhibition [11]: 70%; inhibition at 10 µg/mL (Erythrocyte [12]): 60%; inhibition at 25 µg/mL (Erythrocyte [13]): 63%; inhibition at 50 µg/mL (Erythrocyte [14]): 67%; inhibition at 100 µg/mL (Erythrocyte [15]): 69%; inhibition at 10 µg/mL (Erythrocyte [16]): 62%; inhibition at 25 µg/mL (Erythrocyte [17]): 63%; inhibition at 50 µg/mL (Erythrocyte [18]): 67%; inhibition at 100 µg/mL (Erythrocyte [19]): 68%; Activity (Rattus norvegicus [20]): 70.5%; Activity (Rattus norvegicus [21]): inactive; pIC50 [22]: 4.92; Activity [23]: Non-Toxic; Activity [24]: Toxic; Activity [25]: Toxic; Activity [26]: Toxic; Activity [27]: Non-Toxic; Activity [28]: Non-Toxic; Activity [29]: Non-Toxic; Activity [30]: Non-Toxic |
| CC(=O)N1N=C(c2cc3ccccc3oc2=O)CC1c1ccccc1 (stereo not drawn) |  |  | Dose-dependent effect | Dose-dependent effect |  |  |  |  |  | Active |  |
| Cc1ccc(-c2ncc(Cl)cc2-c2ccc(S(C)(=O)=O)cc2)cn1 [ETORICOXIB] | < 4.52 | 6.64 |  |  |  |  |  |  |  |  | inhibition at 10 µg/mL (Erythrocyte [12]): 65%; inhibition at 25 µg/mL (Erythrocyte [13]): 73%; inhibition at 50 µg/mL (Erythrocyte [14]): 78%; inhibition at 100 µg/mL (Erythrocyte [15]): 76%; inhibition at 10 µg/mL (Erythrocyte [16]): 52%; inhibition at 25 µg/mL (Erythrocyte [17]): 62%; inhibition at 50 µg/mL (Erythrocyte [18]): 66%; inhibition at 100 µg/mL (Erythrocyte [19]): 69%; inhibition (Rattus norvegicus [6]): Active; Activity (Rattus norvegicus [20]): 57.6% |
| CC(=O)N1N=C(c2cc3ccccc3oc2=O)CC1c1ccc(Cl)cc1 (stereo not drawn) |  |  | Dose-dependent effect | Dose-dependent effect |  |  |  |  |  | Active |  |

Second part, led by results:

| pIC50 [1] | pIC50 [2] | SMILES | inhibition [3] | Activity (Erythrocyte [4]) | inhibition (Rattus norvegicus [5]) | inhibition (INH) (Rattus norvegicus [6]) [%] | Activity (Rattus norvegicus [7]) | Activity (Rattus norvegicus [8]) | Activity (Rattus norvegicus [9]) | Activity (Erythrocyte [10]) | further results |
| --- | --- | --- | --- | --- | --- | --- | --- | --- | --- | --- | --- |
| 4.79 | 5.75 | CC(=O)N1N=C(c2cc3ccccc3oc2=O)CC1c1ccc([N+](=O)[O-])cc1 (stereo not drawn) | Dose-dependent effect | Dose-dependent effect | Tde | 52.17 | Active | Active | Active | Active |  |
| < 4.52 | 5.36 | COc1ccccc1C1CC(c2cc3ccccc3oc2=O)=NN1C(C)=O (stereo not drawn) | Dose-dependent effect | Dose-dependent effect |  |  |  |  |  | Active |  |
| 4.70 | 5.62 | CC(=O)N1N=C(c2cc3ccccc3oc2=O)CC1c1ccc(O)cc1 (stereo not drawn) | Dose-dependent effect | Dose-dependent effect | Tde | 55.43 | Active | Active | Active | Active |  |
| < 4.52 | 5.36 | COc1cc(C2CC(c3cc4ccccc4oc3=O)=NN2C(C)=O)cc(OC)c1OC (stereo not drawn) | Dose-dependent effect | Dose-dependent effect |  |  |  |  |  | Active |  |
